# TDP2 absorb: human TDP2 enzyme inhibitors, primary screen, biochemical, epi absorbance, recombinant enzyme; inhibition, % at 12.8 µM; AID 720702, 2013; Tyrosyl-DNA phosphodiesterase 2 (Homo sapiens), O95551; hit rate 0.34% among 370,000; T5PNP hydrolysis, p-nitrophenol absorbance 415 nm;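 active means inhibition above the mean of all tested compounds plus 3 SD, set per campaign, cut at about 25% in these data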;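 further: 0% = DMSO with enzyme and 100% = buffer with substrate but no TDP2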
#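 Read-out basis: percent inhibition. System: recombinant human TDP2. Buffer or medium: Mg2+-containing Tris-HCl buffer, pH 7.5. Repeats: single replicate. Timing: reaction 2 h, 37 °C. Benchmarks: high control without enzyme, low control DMSO plus TDP2. Probe or stimulus: 5 mM T5PNP. Doses: 12.8 µM only. Measured by: epi absorbance of p-nitrophenol freed from T5PNP by hydrolysis.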
# TCR-CD3 inh: inhibitors of human TCR-CD3 interaction, primary screen, biochemical, fluorescence, TAMRA-labeled TCR probe. inhibition, % at 9.4 µM. hit rate 0.37% among 360,000; in the data active means inhibition above about 19%;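 further: recombinant mutant TCR 2C K166C tagged with TAMRA read by polarization; 0% = receptor in buffer alone and 100% = receptor with positive control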
# ABHD4 inh: ABHD4 inhibitors, primary screen, biochemical, fluorescence polarization, mouse; purified mABHD4, FP-Rh probe fluorescence polarization; inhibition, % at 8.92 µM; hit rate 0.54% among 370,000; AID 720543, 2013;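 active means inhibition exceeding the mean over every tested compound plus 3 SD, cut at about 30% in these data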;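 further: 0% = plate median of compound wells and 100% = S159A mutant with DMSO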
#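 Assay system: mABHD4 protein; medium: HEPES pH 7.0, NaCl, Pluronic buffer; dosing: 8.92 µM, single dose; schedule: 45 min + 60 min at 25 °C; signal: FP readout, ex 525 nm / em 598 nm; read-out: normalized percent inhibition of probe labeling; repeats: single replicate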
# SIAE primary: human SIAE inhibitors, primary screen, biochemical, fluorescence polarization, FP-Rh probe, 1536-well HTS | inhibition, % at 9.66 µM | Sialate O-acetylesterase (Homo sapiens), Q9HAT2 | hit rate 0.69% among 370,000 | SIAE FP-Rh probe binding | AID 1053197, 2014;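 active means inhibition above a cutoff: mean of compounds within the control limits plus 3 SD of those, cut at about 17% in these data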;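 further: 0% = plate median of compound wells and 100% = probe without SIAE protein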
# Target sequence (Q9HAT2 whole entry, looked up): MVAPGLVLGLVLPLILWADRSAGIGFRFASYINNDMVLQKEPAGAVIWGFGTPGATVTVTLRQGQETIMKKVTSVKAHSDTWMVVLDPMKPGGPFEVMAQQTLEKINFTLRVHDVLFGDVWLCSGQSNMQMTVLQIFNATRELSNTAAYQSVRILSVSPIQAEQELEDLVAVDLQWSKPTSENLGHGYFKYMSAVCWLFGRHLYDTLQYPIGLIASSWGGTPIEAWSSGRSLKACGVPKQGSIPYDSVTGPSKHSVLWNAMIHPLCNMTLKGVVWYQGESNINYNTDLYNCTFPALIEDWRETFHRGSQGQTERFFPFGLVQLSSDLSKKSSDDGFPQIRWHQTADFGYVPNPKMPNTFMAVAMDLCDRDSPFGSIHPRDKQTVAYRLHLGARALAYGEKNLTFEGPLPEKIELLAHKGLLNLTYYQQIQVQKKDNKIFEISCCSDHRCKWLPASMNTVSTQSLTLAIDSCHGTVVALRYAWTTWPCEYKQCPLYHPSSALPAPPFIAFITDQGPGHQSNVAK
# PAD4 FP inh: human PAD4 inhibitors, primary screen, biochemical, fluorescence polarization, 1536-well format | Protein-arginine deiminase type-4 (Homo sapiens), Q9UM07 | recombinant PAD4, RCA probe fluorescence polarization | inhibition, % at 6.36 µM | hit rate 0.41% among 330,000 | AID 485272, 2010;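 active means percent inhibition above a cutoff equal to the mean of all tested compounds plus 3 SD, cut at about 15% in these data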;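 further: 0% = PAD4 with RCA probe and DMSO and 100% = probe without PAD4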
# HTRA1 inh: HTRA1 serine protease inhibitors, primary screen, biochemical, fluorescence polarization, HTS | recombinant HTRA1, FP-rhodamine activity-based probe | Q92743 | inhibition, % at 5.96 µM | hit rate 0.5% among 340,000; in the data active means inhibition above about 36%;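 further: 0% = enzyme with DMSO and 100% = wells lacking enzyme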
# SIAE confirm: human SIAE inhibitors, retest, confirmation, biochemical, fluorescence polarization, FP-Rh probe, triplicate. shares compounds with SIAE primary. SIAE FP-Rh activity-based probe. inhibition, % at 9.66 µM. hit rate 13% among 2,300. AID 1117263, 2014;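 active means mean inhibition of the replicates above the hit cutoff set in the primary screen, cut at about 17% in these data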;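 further: 0% = SIAE with DMSO and probe and 100% = probe without SIAE; inhibitors lower polarization as more probe stays unbound to SIAE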
# The depositor's hits bear a star; / = no result given. Most compounds without a hit are left out; they make up all but 2% or so of the library.
SMILES,TDP2 absorb,TCR-CD3 inh,ABHD4 inh,SIAE primary,PAD4 FP inh,HTRA1 inh,SIAE confirm
COc1ccc(N2CC(=O)N(c3ccc(OC)c(OC)c3)CC2=O)cc1OC,-3,5,1,19*,0,2,-3
O=C(NC1CCCC1)C(c1ccc(N2CCOCC2)cc1)N(Cc1ccco1)C(=O)c1ccco1 (centres undefined),-9,5,0,-4,-6,4,/
CC(=O)c1c(C)[nH]c(C(=O)Nc2ccc(N3CCCCCC3)cc2)c1C,-6,2,29,26*,/,15,10
S=C(NCCCc1cnc[nH]1)NCCCN(Cc1ccc(Cl)cc1)c1ccc(Br)cn1,-1,-3,9,17*,/,/,27*
NC(=O)NC(=O)CSc1ccccc1,-16,4,1,-6,-2,-3,/
O=Cc1ccc(-c2ccccc2C(=O)O)o1,-6,-2,-2,1,-5,-1,/
N#CC(=C1C=C(Br)C(=NO)C=C1Cl)c1ccc(Cl)cc1,7,4,19,33*,/,-16,50*
Cc1ccc(CN2CCN(Cc3cc(=O)c4ccccc4[nH]3)CC2CCO)o1 (centres undefined),1,0,0,17*,-1,0,-10
CCOC(=O)COn1c(=O)c(-c2ccc(F)cc2)[n+]([O-])c2ccccc21,13,7,1,7,/,8,/
CN1/C(=C\C(=O)Nc2ccc(Br)cc2)C(C)(C)c2ccccc21,0,5,-3,26*,3,-5,6
COc1ccc(NS(=O)(=O)c2csc(C(=O)N3CCCC3)c2)c(OC)c1,-5,4,-2,1,0,4,/
CCc1cccc2c(/C=N/NC(=O)c3cccc(S(=O)(=O)Nc4ccccc4Cl)c3)c[nH]c12,0,-1,1,36*,-2,11,-1
Cc1nc2c3ccccc3nc(NNC(=O)CCC(=O)N3CCCC(C)C3)n2n1 (centres undefined),13,10,5,19*,-2,5,1
Cc1cc(C)n2c(SCC(=O)Nc3cc(S(=O)(=O)N(C)C)ccc3C)nnc2n1,-15,0,2,-1,1,6,/
Cc1cccc2c1CCCC2=O,-3,-9,-11,-4,/,17,/
O=C(O)/C(=C\c1ccc(-c2ccccc2[N+](=O)[O-])o1)c1ccccc1,-2,3,12,9,-2,-9,/
O=c1c2ccccc2oc2cc(Br)ccc12,5,2,2,20*,/,-14,4
COc1ccc(-c2cc(-c3c(O)c(OC)c4occc4c3OC)[nH]n2)cc1OC,3,1,6,19*,-8,24,5
COc1cc(/C=C/C(=O)O)cc(S(=O)(=O)N2CCc3ccccc32)c1OC,7,-1,4,19*,8,-2,-6
Cn1cnnc1SCC(=O)c1cc2ccccc2oc1=O,3,-5,16,18*,-3,26,6
Cc1ccc(S(=O)(=O)N2CCN(C3CC(=O)N(c4ccc(F)cc4)C3=O)CC2)cc1C (centres undefined),6,-6,4,0,-1,-1,/
COC(=O)[C@H](CC(C)C)NC(=O)Cn1cnc2c(OCc3ccccc3)ncnc21,5,2,1,8,-3,-5,/
O=C(CN1CCc2[nH]c3ccccc3c2C1)N1CCCCC1,10,-5,-2,0,-3,1,/
Cc1ccccc1NC(=O)C1CCN(C(=O)N2CCOc3ccccc32)CC1,-5,3,3,1,0,11,/
COc1cc(NC(=O)[C@H]2O[C@@H](n3cnc4c(N)ncnc43)[C@H](O)[C@@H]2O)cc(OC)c1OC,1,4,4,61*,/,/,69*
SMILES,TDP2 absorb,TCR-CD3 inh,ABHD4 inh,SIAE primary,PAD4 FP inh,HTRA1 inh,SIAE confirm
COC(=O)c1ccc(C)c(NC(=O)C(CCSC)NC(=O)c2cc(OC)c(OC)c(OC)c2)c1 (centres undefined),6,4,-1,17*,-7,0,-4
O=C(Nc1ccc(Cl)cc1C(F)(F)F)c1ccccc1Cl,6,-8,-3,29*,0,-8,-5
Cc1ccc(/C=N/NC(=O)c2cccc(S(=O)(=O)Nc3ccccc3Cl)c2)o1,3,-6,-10,5,0,-6,/
O=C(COC(=O)/C=C/c1ccc(OC(F)F)cc1)Nc1ccc2[nH]c(=O)[nH]c2c1,-7,0,-31,-18,-2,-9,/
COc1ccc(Nc2cc(C)nc3ccc(OC)cc23)cc1,-7,4,3,19*,-7,-3,5
COc1ccc(C(=O)N2CCN(c3ccccc3)CC2)cc1S(=O)(=O)NC1CC1,0,-1,3,-3,/,1,/
O=C(Nc1ccc(Nc2ccccc2)cc1)c1cc([N+](=O)[O-])ccc1Cl,-16,2,2,24*,-1,22,8
Nc1ncnc2c1ncn2[C@@H]1O[C@H](C(=O)NS(=O)(=O)c2cccc(F)c2)[C@@H](O)[C@H]1O,-3,-4,-9,-4,/,/,/
CCc1cc(/C(Cc2ccccn2)=N\O)c(O)cc1O,0,-9,3,19*,2,11,22*
O=C(CSc1nnc(-c2cccnc2)n1-c1ccccc1)Nc1cccc2ccccc12,-6,/,1,-2,/,/,/
COc1ccc(-n2nnnc2C2c3ccccc3C(=O)N2C2CCN(Cc3ccccc3)CC2)cc1 (centres undefined),10,5,2,21*,/,/,4
NC(c1csc(NC(=O)Nc2cccc(Cl)c2)n1)C1CCCCC1 (centres undefined),-1,6,10,-5,/,/,/
COc1ccc(N=C2SC(C(=O)O)CC(=O)N2C)cc1 (centres undefined),1,5,6,25*,-3,6,-3
COc1cc(C(=O)Nc2scc(-c3ccc(Br)cc3)c2C(=O)O)cc(OC)c1OC,-1,-1,-37,23*,-4,-1,31*
O=C(/C=C/c1ccc(Br)cc1)c1ccc(NC2=NCCCS2)cc1,-9,2,-8,40*,-1,-42,8
C#CCN(CC=C)Cc1ccc(OC)cc1OC,7,/,0,-4,/,/,/
O=C(NCCO)C(=O)NCC1CCCN1S(=O)(=O)c1cccs1 (centres undefined),4,1,2,1,1,4,/
Cc1occc1-c1nnc(SCC(=O)N2CCCCC2)o1,2,-2,3,0,1,8,/

# Screening data from PubChem BioAssay.
